# Test results as given in paper PMC8251575 (Diabetes, Obesity & Metabolism, 2021).
# Experiments:
# [1] = test system: subjects with type 2 diabetes; assay: Safety: treatment-emergent adverse events and hypoglycaemic episodes; format: in vivo, human; details: during oral semaglutide treatment
# Procedure, shortened: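 This was a 12-week crossover versus placebo in adults aged 18–75 with type 2 diabetes (HbA1c 6.0%–9.0%, BMI 20–38 kg/m²), with a 5–9-week wash-out between periods. Treatment-emergent AEs and hypoglycaemic episodes were counted from first dose to end of follow-up. Hypoglycaemia was defined as plasma glucose ≤3.9 mmol/L, or >3.9 mmol/L with symptoms. The population was the safety analysis set: all subjects given at least one dose.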
# [2] = Oral semaglutide pharmacokinetics in plasma; format: in vivo, human; details: median (min, max)
# Procedure, shortened: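 Adults with type 2 diabetes on diet/exercise and/or metformin took once-daily oral tablets in a crossover trial: 3 mg weeks 0–4, 7 mg weeks 4–8, 14 mg weeks 8–12. Plasma was sampled at weeks 4, 8 and 12 after the last dose of each strength.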
smiles,measurement,setting,value
CC[C@H](C)[C@H](NC(=O)[C@H](Cc1ccccc1)NC(=O)[C@H](CCC(=O)O)NC(=O)[C@H](CCCCNC(=O)COCCOCCNC(=O)COCCOCCNC(=O)CC[C@H](NC(=O)CCCCCCCCCCCCCCCCC(=O)O)C(=O)O)NC(=O)[C@H](C)NC(=O)[C@H](C)NC(=O)[C@H](CCC(N)=O)NC(=O)CNC(=O)[C@H](CCC(=O)O)NC(=O)[C@H](CC(C)C)NC(=O)[C@H](Cc1ccc(O)cc1)NC(=O)[C@H](CO)NC(=O)[C@H](CO)NC(=O)[C@@H](NC(=O)[C@H](CC(=O)O)NC(=O)[C@H](CO)NC(=O)[C@@H](NC(=O)[C@H](Cc1ccccc1)NC(=O)[C@@H](NC(=O)CNC(=O)[C@H](CCC(=O)O)NC(=O)C(C)(C)NC(=O)[C@@H](N)Cc1cnc[nH]1)[C@@H](C)O)[C@@H](C)O)C(C)C)C(=O)N[C@@H](C)C(=O)N[C@@H](Cc1c[nH]c2ccccc12)C(=O)N[C@@H](CC(C)C)C(=O)N[C@H](C(=O)N[C@@H](CCCNC(=N)N)C(=O)NCC(=O)N[C@@H](CCCNC(=N)N)C(=O)NCC(=O)O)C(C)C [Oral semaglutide],"Deaths, n (subjects)",[1]; N = 15,no deaths
same,"Any AE, % of subjects",[1]; safety analysis set N = 15,93.3%
same,Semaglutide tmax,"[2]; 3 mg once daily, week 4, n = 15",1 h
same,Semaglutide tmax,"[2]; 7 mg once daily, week 8, n = 13",1 h
same,Semaglutide tmax,"[2]; 14 mg once daily, week 12, n = 13",1 h
